Here are results for one compound from ChEMBL document CHEMBL4308845, “Allosteric Activation of Striatal-Enriched Protein Tyrosine Phosphatase (STEP, PTPN5) by a Fragment-like Molecule” (J Med Chem, 2019).

Experiment [1] deals with T1, Tyrosine-protein phosphatase non-receptor type 5 (Mus musculus) (UniProt P54830).
T1 sequence (whole entry): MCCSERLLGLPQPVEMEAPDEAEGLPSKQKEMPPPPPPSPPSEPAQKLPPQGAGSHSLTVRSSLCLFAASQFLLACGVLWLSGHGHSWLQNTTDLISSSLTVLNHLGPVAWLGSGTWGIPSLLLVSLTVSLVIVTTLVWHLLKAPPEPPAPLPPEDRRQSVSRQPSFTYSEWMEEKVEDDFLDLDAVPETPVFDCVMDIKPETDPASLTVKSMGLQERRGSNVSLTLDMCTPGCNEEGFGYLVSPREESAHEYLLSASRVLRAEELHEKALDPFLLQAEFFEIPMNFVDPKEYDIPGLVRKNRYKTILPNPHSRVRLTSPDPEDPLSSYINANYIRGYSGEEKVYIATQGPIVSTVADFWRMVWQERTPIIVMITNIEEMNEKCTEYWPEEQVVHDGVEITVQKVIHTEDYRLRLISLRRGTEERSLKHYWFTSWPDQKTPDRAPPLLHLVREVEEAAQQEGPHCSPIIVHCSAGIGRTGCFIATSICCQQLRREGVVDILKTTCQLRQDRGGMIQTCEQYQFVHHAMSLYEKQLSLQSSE
Briefly: Activation of mouse STEP PTP domain (244 to 539 residues) expressed in Escherichia coli BL21(DE3) at 500 uM using biotin-pFyn peptide substrate after 60 mins by AlphaLISA assay.

In experiment [2] the target is T2, Tyrosine-protein phosphatase non-receptor type 5 (Homo sapiens, UniProt P54829).
T2 sequence (P54829 whole entry): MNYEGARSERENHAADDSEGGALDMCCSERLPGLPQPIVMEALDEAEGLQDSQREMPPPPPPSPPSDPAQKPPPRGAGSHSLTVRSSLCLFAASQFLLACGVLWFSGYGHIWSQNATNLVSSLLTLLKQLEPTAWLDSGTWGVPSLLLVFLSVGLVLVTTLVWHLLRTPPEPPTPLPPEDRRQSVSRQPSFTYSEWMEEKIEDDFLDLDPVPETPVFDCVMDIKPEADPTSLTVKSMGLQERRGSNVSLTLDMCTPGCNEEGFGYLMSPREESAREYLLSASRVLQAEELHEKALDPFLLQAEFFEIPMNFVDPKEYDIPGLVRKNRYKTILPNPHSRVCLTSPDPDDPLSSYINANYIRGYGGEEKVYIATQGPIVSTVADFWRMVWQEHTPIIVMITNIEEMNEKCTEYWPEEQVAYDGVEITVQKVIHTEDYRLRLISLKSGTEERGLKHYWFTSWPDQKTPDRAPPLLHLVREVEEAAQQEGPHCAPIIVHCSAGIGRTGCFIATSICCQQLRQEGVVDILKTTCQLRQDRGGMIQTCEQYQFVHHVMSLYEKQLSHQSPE
Briefly: Binding affinity to human STEP PTP domain (281 to 563 residues) expressed in Escherichia coli BL21(DE3) by ITC. The essentials: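 Desalted STEP PTP domain in 10 mM HEPES, 200 mM NaCl, 0.5 mM TCEP, pH 7.5. 200 μM protein titrated with 18 × 2 μL injections of 2 mM ligand at 25 °C. Single-site model fit gave ΔH, n, ΔS and Ka; mean ± SD of three independent titrations.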

The source made the active and inactive calls. No cut-off for these calls is given here.

Consider `N=C(N)Nc1cc(C2CCNCC2)cc(C(F)(F)F)c1`, for which the outcome in experiment [1] was Active. Moreover, the dissociation constant Kd in experiment [2] was 800 µM.

The Kd is the concentration at which binding is half-saturated. A high value points to weaker binding.
